Screening data deposited in PubChem BioAssay by Johns Hopkins Ion Channel Center.
Shown are actives, neighbours in structure and some others; about 3.8% of the full set was active somewhere.
Kir21 block – blocks the mouse Kir2.1 inward-rectifier potassium channel; P35561; HEK293-Kir2.1, FluxOR thallium flux fluorescence; stronger effect = lower value; B-score at 10 µM; 310,000 compounds, 0.85% hits;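 active means fluorescence ratio B-score at or below minus 3 SD of library scores, with starting-brightness B-score within 2 SD, cut at about -4.2 in these data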;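 further: channel flux triggered by added potassium and thallium sulfate stimulus; B-score of peak minus minimum fluorescence over baseline after thallium stimulus; more negative B-score means stronger Kir2.1 block with less thallium influx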
KCNQ1 act – human KCNQ1 channel potentiation or activation. P51787. CHO-K1 KCNQ1, thallium flux FluxOR fluorescence; stronger effect = higher value. B-score at 10 µM. 310,000 compounds, 0.35% hits. AID 2648;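 active means fluorescence ratio B-score, a plate-corrected score, at least three library SD, with initial intensity B-score within 5 SD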
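Assay system: CHO-K1 cells stably expressing KCNQ1; Medium: assay buffer with matched DMSO; Also added: K+/Tl+ depolarizing stimulus; Dosing: single dose; Timing: dye 90 min, compound 20 min, room temperature; Measured by: kinetic FluxOR thallium fluorescence, 10-s 1-Hz baseline, 110-s post-stimulus read; Read-out: peak-minus-minimum fluorescence over initial fluorescence, negative-control normalized, B-scored.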
hERG protect – shields human hERG channel from block by proarrhythmic agents | Q12809 | CHO-hERG, FluxOR thallium flux, dofetilide IC70 present | activation (rescue from dofetilide block), less the hit threshold, % at 10 µM | 310,000 compounds, 0.51% hits | AID 1511;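 active means activation above the mean of controls blocked by dofetilide plus 5 SD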;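 further: thallium influx through hERG after potassium depolarization seen as dye fluorescence rise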
KCNK9 block – inhibitors of human KCNK9 two-pore domain potassium channel; AID 488922; B-score at 10 µM; Q9NPC2; 310,000 compounds, 1.2% hits; HEK293 KCNK9, FluxOR thallium flux fluorescence; stronger effect = lower value;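 active means ratio B-score over 3 SD below the library mean, with starting fluorescence within 5 SD of its mean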;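 further: negative B-score means less thallium flux so channel inhibition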
KCNK3 inh – human KCNK3 channel inhibition, primary screen; CHO-KCNK3 thallium flux, FluxOR fluorescence; stronger effect = lower value; B-score at 10 µM; 340,000 compounds, 0.84% hits; AID 602410;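 active means B-score under library mean minus 4 SD, starting fluorescence ratio at most library mean plus 5 SD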;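 further: more negative B-score means stronger inhibition of thallium flux through KCNK3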
Target sequence (O14649 whole entry, looked up): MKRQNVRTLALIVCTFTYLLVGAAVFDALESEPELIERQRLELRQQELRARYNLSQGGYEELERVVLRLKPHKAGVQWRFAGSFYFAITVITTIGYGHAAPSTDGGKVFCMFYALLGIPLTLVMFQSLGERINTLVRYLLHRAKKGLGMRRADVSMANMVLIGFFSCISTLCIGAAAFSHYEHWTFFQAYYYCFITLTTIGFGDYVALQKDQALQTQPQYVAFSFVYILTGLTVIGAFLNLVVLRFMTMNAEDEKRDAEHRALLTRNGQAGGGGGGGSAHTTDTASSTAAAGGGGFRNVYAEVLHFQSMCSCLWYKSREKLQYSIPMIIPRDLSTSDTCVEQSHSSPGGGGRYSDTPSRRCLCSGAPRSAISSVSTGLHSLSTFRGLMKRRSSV
KCNQ1 block – human KCNQ1 channel inhibition | 310,000 compounds, 1.3% hits | P51787 | AID 2642 | CHO-K1 KCNQ1, FluxOR thallium flux fluorescence; stronger effect = higher value | B-score at 10 µM;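 active means compounds whose thallium flux B-score, printed positive for inhibition, exceeds three library SD while starting fluorescence stays within three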;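 further: channel opened by potassium depolarization with thallium stimulus after 20 min compound exposure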
KCNK9 block conf – human KCNK9 inhibitor confirmation; shares compounds with KCNK9 block; HEK293 KCNK9 cells, FluxOR thallium flux fluorescence; inhibition, % at 10 µM; 4,900 compounds, 43% hits;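 active means thallium signal inhibited by more than 5 SD of the compound-free buffer control wells, on both duplicate plates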;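 further: 0% = assay buffer control wells without compound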
Kir2-1 spec – selectivity of KCNK9 modulators against mouse Kir2.1 | shares compounds with KCNK9 block | Kir2.1 cells, FluxOR thallium flux fluorescence | inhibition, % at 10 µM | 4,900 compounds, 4% hits;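 active means thallium signal drop more than 5 SD beyond the mean of the no-compound control wells, seen in both duplicate plates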;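 further: signal is fluorescence rise after thallium addition divided by baseline fluorescence; plate controls were assay buffer only for no effect and full block by chlorpromazine control for full effect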
HEK293 Tl ctr – second check of KCNK9 modulator effects in non-induced HEK293 cells; shares compounds with KCNK9 block; AID 492997; 4,900 compounds, 40% hits; FluxOR thallium flux; inhibition, % at 10 µM;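 active means thallium signal drop beyond 5 SD of the untreated control mean, on both duplicate plates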;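 further: plate controls were buffer only IC0 wells for no effect and SID17386958 at its maximal inhibitory level for full effect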
KCNK3 inh conf – human KCNK3 channel inhibition, confirmation assay; shares compounds with KCNK3 inh; CHO-KCNK3 thallium flux, FluxOR fluorescence; 0% buffer, 100% carvedilol maximal block; ratio percent of control, % at 10 µM; 2,400 compounds, 99% hits;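 active means ratio percent of control, averaged over triplicates, above buffer control mean plus 5 SD, cut at about 64% in these data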;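 further: ratio is the fluorescence rise from min to max over baseline after thallium stimulus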
KCNK3 noninduced – KCNK3 inhibitor counter-screen hit in non-induced cells. shares compounds with KCNK3 inh. non-induced KCNK3 parental cells, FluxOR thallium flux; stronger effect = lower value. thallium flux ratio (lower = more inhibition) at 10 µM. 2,400 compounds, 40% hits;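 active means thallium flux ratio, averaged over three wells, more than 5 SD below the buffer control mean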;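 further: host cells are CHO cells without KCNK3 induction; ratio is peak minus trough fluorescence over baseline then normalized to buffer controls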
Starred values were filed as active, the others as inactive; i = inactive; x = not tested or not shown.

SMILES | Kir21 block | KCNQ1 act | hERG protect | KCNK9 block | KCNK3 inh | KCNQ1 block | KCNK9 block conf | Kir2-1 spec | HEK293 Tl ctr | KCNK3 inh conf | KCNK3 noninduced
COc1ccc(OC)c(-c2csc(NC(=O)Cc3ccccc3OC)n2)c1 | -0.39 | i | -3 | -16* | -13* | i | i | i | 40%* | 89* | i
COCCNC(=O)CCCCCN1C(=O)CCC1=O | 0.94 | i | -15 | i | i | i | x | x | x | x | x
O=C(Nc1cccc(-c2nnc(-c3ccccc3)o2)c1)C1CCCCC1 | 0.04 | i | -5 | -8.8* | -11* | i | 34%* | i | 30%* | 96* | i
CCOc1ccc(C(C)(C)C)cc1S(=O)(=O)n1nc(C)cc1C | 0.57 | i | -3 | -9.6* | -8.8* | 6* | 54%* | i | 38%* | 113* | i
CCCOc1ccc(C(=O)C(CN2CCOCC2)c2ccccc2)cc1 (configuration not stated) | -0.27 | i | -8 | i | i | i | i | i | i | x | x
O=S(=O)(NC1CCCCC1N1CCN(c2cccc(Cl)c2)CC1)c1ccccc1 (configuration not stated) | 1.6 | i | -9 | -13* | -10* | i | 57%* | i | 42%* | 107* | i
COc1cc(C(=O)N=c2sc3c(C)ccc(OC)c3n2C)cc(OC)c1OC | 0.12 | i | -9 | i | i | i | x | x | x | x | x
COc1ccc(-c2cccc(NC(=O)c3cccs3)c2)nn1 | 0.54 | i | -16 | -9.1* | -10* | i | 35%* | i | i | 96* | i
COc1ccc(S(=O)(=O)NCCC(=O)OCC(=O)c2ccc[nH]2)cc1[N+](=O)[O-] | x | x | x | x | i | x | x | x | x | x | x
Cc1c(C(=O)N(C)Cc2cccc(F)c2)oc2c(Cl)cccc12 | -3.1 | i | -10 | -14* | -11* | i | 47%* | i | 49%* | 104* | i
Cc1cc2c(cc1S(=O)(=O)N1CCN(c3cccc(C)c3C)CC1)OCCN2C | -0.24 | i | -8 | i | i | i | i | i | i | x | x
O=C1CCCCC1Sc1nnc(Nc2ccccc2)s1 (configuration not stated) | 0.47 | i | -10 | i | i | i | x | x | x | x | x
CC(OC(=O)Cc1ccc(Cl)cc1)C(=O)NCCC1=CCCCC1 (configuration not stated) | -1.1 | i | -3 | i | i | i | x | x | x | x | x
CN(/N=C/c1cc(Cl)cc(Cl)c1O)c1c(Cl)cccc1[N+](=O)[O-] | 1.4 | i | -5 | -13* | -11* | i | 62%* | i | 48%* | 116* | 0.15*
CCC1CN(S(=O)(=O)c2cc(-c3cc(C)no3)ccc2OC)c2cc(C)ccc2O1 (configuration not stated) | -1.3 | i | -17 | -11* | -11* | i | 36%* | i | 32%* | 121* | 0.15*
O=C(c1ccc(-c2ccccc2)cc1)C1CCCN(C(=O)c2ccncc2)C1 (configuration not stated) | 0.73 | i | -12 | i | i | i | x | x | x | x | x
CCCCC(C(=O)NC1CCCC1)N(Cc1ccco1)C(=O)Cn1nnc(-c2ccc(F)cc2)n1 (configuration not stated) | 0.19 | i | -4 | -22* | -12* | i | 54%* | i | 37%* | 92* | i
c1ccc(Cc2nc3ccccc3o2)cc1 | 0.11 | i | -1 | i | i | i | x | x | x | x | x
Cc1onc(-c2ccccc2Cl)c1C(=O)N(C)C1CCCCC1 | -0.33 | i | -12 | i | i | i | x | x | x | x | x
O=C(NCc1cn(-c2ccccc2)nc1-c1ccc(F)cc1)c1cccc([N+](=O)[O-])c1 | 1.3 | i | -9 | -17* | -8.8* | i | 78%* | i | 31%* | 104* | 0.14*
